According to ChEMBL document CHEMBL2375274, “Exploration of the structure-activity relationship of a novel tetracyclic class of TSPO ligands-potential novel positron emitting tomography imaging agents” (Bioorg Med Chem Lett, 2013):
pKi: −log10 of the molar value.

Key:
Translocator protein = Translocator protein (Rattus norvegicus, UniProt P16257); assay: Displacement of [3H]PK11195 from PBR receptor in Wistar rat heart homogenates; assay type: tissue-based
How it was run: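 Competition binding against [³H]PK11195 in homogenised rat heart tissue.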

[1] = Octanol-water partition coefficient, log P of the compound by reversed phase liquid chromatography; assay type: physicochemical
Striatum = assay: Ratio of drug uptake in Wistar rat striatum after 2 mins to Wistar rat striatum after 30 mins; assay type: ADME, tissue-based; details: in vivo
How it was run: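 Biodistribution of ¹⁸F-compounds in naïve Wistar rats (n = 3). Regional brain uptake was measured as % id/g at 2 and 30 min post-injection. Ratios were taken between regions, olfactory bulb:striatum at 30 min, and between times, 2:30 min.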

[2] = Ratio of drug uptake in Wistar rat brain to Wistar rat striatum after 30 mins; details: in vivo, 0.5 h
[3] = Metabolic stability in Wistar rat brain assessed as remaining parent compound after 60 mins by HPLC analysis; assay type: ADME, tissue-based; details: read-out: Stability
How it was run: (§1)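 ¹⁸F-labelled compounds given to naïve Wistar rats (n = 1). Brain extracts were taken at 10, 30 and 60 min post-injection and analysed by HPLC. The read-out is % parent.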

[4] = Metabolic stability in Wistar rat brain assessed as remaining parent compound after 30 mins by HPLC analysis; assay type: ADME, tissue-based; details: read-out: Stability; how it was run: as §1
[5] = Metabolic stability in Wistar rat brain assessed as remaining parent compound after 10 mins by HPLC analysis; assay type: ADME, tissue-based; details: read-out: Stability; how it was run: as §1
[6] = Metabolic stability in Wistar rat plasma after 15 mins by HPLC analysis; assay type: ADME, cell-free; details: read-out: Stability
How it was run: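 Radiolabelled compound was incubated in plasma at 37 °C for 15 min. Chiral HPLC analysis then gave the percentage of the active enantiomer that remained.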

Sequence of Translocator protein (P16257 whole entry, looked up): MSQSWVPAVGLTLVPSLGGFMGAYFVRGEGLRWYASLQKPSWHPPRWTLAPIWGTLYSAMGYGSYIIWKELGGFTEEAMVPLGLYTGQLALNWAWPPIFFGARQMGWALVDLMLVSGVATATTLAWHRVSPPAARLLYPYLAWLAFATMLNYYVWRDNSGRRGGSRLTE

With CCN(CC)C(=O)C1Sc2ccccc2-c2[nH]c3ccccc3c21 (racemic) as the molecule, how does the pKi (Translocator protein) read?
The pKi was 9.12.

Which logP [1] does the source give for CCN(CC)C(=O)C1(C)Sc2ccccc2-c2c1c1ccccc1n2CCF (racemic) here?
The logP was 4.

What about the Ratio (Striatum) of the same molecule?
Its Ratio is 2.75.

What about the pKi (Translocator protein) of the same molecule?
Its pKi is 7.88.

What about the Ratio [2] of the same molecule?
The Ratio was 0.88.

For CCN(CC)C(=O)C1Sc2ccc(OC)cc2-c2c1c1ccccc1n2CCF (racemic), which logP [1] is on record?
Its logP is 3.65.

What about the Ratio (Striatum) of the same molecule?
Its Ratio is 1.42.

What about the pKi (Translocator protein) of the same molecule?
Its pKi is 9.52.

And the Ratio [2]?
The Ratio was 1.37.

For CCN(CC)C(=O)C1Sc2c(OC)cccc2-c2c1c1ccccc1n2CCF (racemic), which logP [1] is on record?
The logP was 3.67.

And the Ratio (Striatum)?
The Ratio was 1.07.

What about the pKi (Translocator protein) of the same molecule?
Its pKi is 9.48.

What about the Ratio [2] of the same molecule?
The Ratio was 1.53.

With CCN(CC)C(=O)C1Sc2ccccc2-c2c1c1cc(OC)ccc1n2CCF (single isomer, unassigned; form 2) as the molecule, how does the pKi (Translocator protein) read?
Its pKi is 9.54.

With CCN(CC)C(=O)C1Sc2ccccc2-c2c1c1ccccc1n2Cc1cn(CCF)nn1 (racemic) as the molecule, how does the pKi (Translocator protein) read?
The pKi was 7.20.

What does the source list for CCN(CC)C(=O)C1Sc2ccccc2-c2c1c1cc(O)ccc1n2CCF (racemic)?
logP [1]: 3.19; Ratio (Striatum): 1.33; pKi (Translocator protein): 7.72; Ratio [2]: 1

Which remaining at 1 h [3] does the source give for [3H]C([3H])([3H])N(C(=O)c1cc2ccccc2c(-c2ccccc2Cl)n1)C(C)CC (stereo not drawn) here?
The remaining at 1 h was 100%.

And the remaining at 0.5 h [4]?
The remaining at 0.5 h was 100%.

And the remaining at 10 min [5]?
The remaining at 10 min was 100%.

Which Ratio (Striatum) does the source give for CCN(CC)C(=O)C1Sc2ccccc2-c2c1c1c(OC)cccc1n2CCF (racemic) here?
The Ratio was 2.

What about the pKi (Translocator protein) of the same molecule?
The pKi was 8.96.

And the Ratio [2]?
Its Ratio is 2.42.

With CCN(CC)C(=O)C1(C)Sc2ccccc2-c2c1c1ccccc1n2CCF (single isomer, unassigned; form 2) as the molecule, how does the pKi (Translocator protein) read?
The pKi was 7.77.

What does the source list for CCN(CC)C(=O)C1Sc2ccccc2-c2c1c1cc(OC(F)(F)F)ccc1n2CCF (racemic)?
logP [1]: 4.03; Ratio (Striatum): 1.29; pKi (Translocator protein): 9.59; Ratio [2]: 1.46

What does the source list for CCN(CC)C(=O)C1Sc2ccccc2-c2c1c1ccccc1n2CCF (single isomer, unassigned; form 2)?
remaining at 0.25 h [6]: 83%; pKi (Translocator protein): 9.66

With CCN(CC)C(=O)CC1c2cc(OC)ccc2-c2c1c1ccccc1n2CCF (racemic) as the molecule, how does the pKi (Translocator protein) read?
Its pKi is 6.81.

What does the source list for CCOc1ccc2c(c1)c1c(n2CCF)-c2ccccc2SC1C(=O)N(CC)CC (racemic)?
logP [1]: 3.88; Ratio (Striatum): 2.89; pKi (Translocator protein): 9.28; Ratio [2]: 2.67

For CCN(CC)C(=O)C1Sc2ccc(F)cc2-c2c1c1ccccc1n2CCF (racemic), which logP [1] is on record?
The logP was 3.84.

And the Ratio (Striatum)?
Its Ratio is 2.11.

And the pKi (Translocator protein)?
Its pKi is 9.41.

What about the Ratio [2] of the same molecule?
The Ratio was 1.37.

What does the source list for CCN(CC)C(=O)C1Sc2ccccc2-c2c1c1cc(F)ccc1n2CCF (racemic)?
logP [1]: 3.85; Ratio (Striatum): 1.6; pKi (Translocator protein): 9.31; Ratio [2]: 1.16

Which logP [1] does the source give for CCN(CC)C(=O)C1Sc2cc(N(CCF)C(C)=O)ccc2-c2c1c1ccccc1n2CCF (racemic) here?
Its logP is 3.13.

And the pKi (Translocator protein)?
Its pKi is 8.87.

With CCN(CC)C(=O)C1Sc2ccccc2-c2c1c1cc(C)ccc1n2CCF (racemic) as the molecule, how does the logP [1] read?
Its logP is 3.96.

What about the Ratio (Striatum) of the same molecule?
Its Ratio is 2.

What about the pKi (Translocator protein) of the same molecule?
Its pKi is 9.47.

And the Ratio [2]?
The Ratio was 1.73.

What does the source list for CCN(CC)C(=O)C1c2ccccc2-c2[nH]c3ccccc3c21 (racemic)?
Ratio (Striatum): 5.8; pKi (Translocator protein): 9.10; Ratio [2]: 1

Which results are given for CCN(CC)C(=O)C1Sc2ccccc2-c2c1c1cc(OC)ccc1n2CCF (racemic)?
logP [1]: 3.77; remaining at 1 h [3]: 96%; remaining at 0.5 h [4]: 97%; remaining at 10 min [5]: 98%; Ratio (Striatum): 1.73

Which logP [1] does the source give for CCN(CC)C(=O)C1Sc2ccccc2-c2c1c1ccc(OC)nc1n2CCF (racemic) here?
The logP was 3.87.

And the Ratio (Striatum)?
The Ratio was 4.67.

And the pKi (Translocator protein)?
Its pKi is 8.07.

And the Ratio [2]?
The Ratio was 2.11.

With CCN(CC)C(=O)C1Sc2ccccc2-c2c1c1ccccc1n2CCF (single isomer, unassigned; form 1) as the molecule, how does the pKi (Translocator protein) read?
The pKi was 8.28.

What does the source list for CCN(CC)C(=O)C1c2c(n(CCF)c3ccccc23)-c2ccccc2S1(=O)=O (racemic)?
logP [1]: 3; Ratio (Striatum): 1.75; pKi (Translocator protein): 8.06; Ratio [2]: 2.13

For CCN(CC)C(=O)C1Sc2cc(F)ccc2-c2c1c1ccccc1n2CCF (racemic), which logP [1] is on record?
Its logP is 3.87.

With CCN(CC)C(=O)C1Sc2cccc(OC)c2-c2c1c1ccccc1n2CCF (racemic) as the molecule, how does the logP [1] read?
Its logP is 3.67.

And the Ratio (Striatum)?
The Ratio was 3.

What about the pKi (Translocator protein) of the same molecule?
The pKi was 8.97.

And the Ratio [2]?
The Ratio was 1.78.

Which logP [1] does the source give for CCN(CC)C(=O)C1Sc2cc(OC)ccc2-c2c1c1ccccc1n2CCF (racemic) here?
The logP was 3.91.

What about the Ratio (Striatum) of the same molecule?
The Ratio was 1.17.

And the pKi (Translocator protein)?
Its pKi is 9.52.

What about the Ratio [2] of the same molecule?
The Ratio was 1.4.

With CCN(CC)C(=O)C1Sc2ccccc2-c2c1c1ccccc1n2CCCCF (racemic) as the molecule, how does the pKi (Translocator protein) read?
The pKi was 9.28.

With CCN(CC)C(=O)C1Sc2ccccc2-c2c1c1ccc(OC)cc1n2CCF (racemic) as the molecule, how does the logP [1] read?
The logP was 3.82.

What about the remaining at 1 h [3] of the same molecule?
Its remaining at 1 h is 98%.

And the remaining at 0.5 h [4]?
Its remaining at 0.5 h is 98%.

And the remaining at 10 min [5]?
Its remaining at 10 min is 99%.

What about the Ratio (Striatum) of the same molecule?
Its Ratio is 4.75.

What about the pKi (Translocator protein) of the same molecule?
Its pKi is 9.40.

And the Ratio [2]?
Its Ratio is 3.5.

Which logP [1] does the source give for CCN(CC)C(=O)C1Sc2ccccc2-c2c1c1ccccc1n2CCF (racemic) here?
Its logP is 3.76.

And the remaining at 0.5 h [4]?
Its remaining at 0.5 h is 95%.

And the remaining at 10 min [5]?
Its remaining at 10 min is 99%.

What about the Ratio (Striatum) of the same molecule?
The Ratio was 2.16.

And the Ratio [2]?
The Ratio was 1.42.

For CCN(CC)C(=O)C1Sc2ccccc2-c2c1c1cccc(OC)c1n2CCF (racemic), which logP [1] is on record?
Its logP is 3.85.

And the Ratio (Striatum)?
Its Ratio is 5.

What about the pKi (Translocator protein) of the same molecule?
The pKi was 9.03.

And the Ratio [2]?
The Ratio was 2.

Which logP [1] does the source give for CCN(CC)C(=O)C1Sc2ccccc2-c2c1c1cc(C#N)ccc1n2CCF (racemic) here?
Its logP is 3.6.

And the Ratio (Striatum)?
Its Ratio is 2.23.

And the pKi (Translocator protein)?
Its pKi is 9.72.

And the Ratio [2]?
The Ratio was 1.93.

Which results are given for CCN(CC)C(=O)C1(C)c2c(n(CCF)c3ccccc23)-c2ccccc2S1(=O)=O (racemic)?
logP [1]: 3.1; pKi (Translocator protein): 6.39

With CCN(CC)C(=O)C1Sc2ccccc2-c2[nH]c3ccc(NC(C)=O)cc3c21 (racemic) as the molecule, how does the pKi (Translocator protein) read?
Its pKi is 7.23.

With CCN(CC)C(=O)C1Sc2ccccc2-c2c1c1cc(OC)ccc1n2CCF (single isomer, unassigned; form 1) as the molecule, how does the pKi (Translocator protein) read?
The pKi was 8.93.

With CCN(CC)C(=O)C1Sc2cc(OCCF)ccc2-c2c1c1ccccc1n2C (racemic) as the molecule, how does the pKi (Translocator protein) read?
The pKi was 9.46.

For CCN(CC)C(=O)C1Sc2cc(O)ccc2-c2c1c1ccccc1n2CCF (racemic), which logP [1] is on record?
Its logP is 2.7.

And the Ratio (Striatum)?
Its Ratio is 1.11.

What about the pKi (Translocator protein) of the same molecule?
Its pKi is 9.48.

What about the Ratio [2] of the same molecule?
The Ratio was 1.44.

For CCN(CC)C(=O)C1Sc2ccc(O)cc2-c2c1c1ccccc1n2CCF (racemic), which Ratio (Striatum) is on record?
Its Ratio is 0.75.

What about the pKi (Translocator protein) of the same molecule?
Its pKi is 9.26.

And the Ratio [2]?
Its Ratio is 1.25.

With CCN(CC)C(=O)C1Sc2ccccc2-c2c1c1cc(Br)ccc1n2CCF (racemic) as the molecule, how does the logP [1] read?
The logP was 4.23.

What about the Ratio (Striatum) of the same molecule?
Its Ratio is 1.53.

And the pKi (Translocator protein)?
The pKi was 9.33.

What about the Ratio [2] of the same molecule?
Its Ratio is 1.35.

What does the source list for CCN(CC)C(=O)C1Sc2ccccc2-c2c1c1cccnc1n2CCF (racemic)?
logP [1]: 3.12; pKi (Translocator protein): 8.41

Which logP [1] does the source give for CCN(CC)C(=O)C1Sc2ccccc2-c2c1c1cc(Cl)ccc1n2CCF (racemic) here?
The logP was 4.17.

And the Ratio (Striatum)?
The Ratio was 1.29.

What about the pKi (Translocator protein) of the same molecule?
Its pKi is 9.64.

And the Ratio [2]?
Its Ratio is 1.57.

With CCN(CC)C(=O)C1Sc2ccccc2-c2c1c1ccccc1n2CCCF (racemic) as the molecule, how does the pKi (Translocator protein) read?
The pKi was 9.44.

With CCN(CC)C(=O)C1(C)Sc2ccccc2-c2c1c1ccccc1n2CCF (single isomer, unassigned; form 1) as the molecule, how does the pKi (Translocator protein) read?
The pKi was 7.52.

With CCN(CC)C(=O)C1Sc2c(F)cccc2-c2c1c1ccccc1n2CCF (racemic) as the molecule, how does the logP [1] read?
Its logP is 3.79.

What does the source list for CCN(CC)C(=O)C1Sc2cc(NC(C)=O)ccc2-c2c1c1ccccc1n2CCF (racemic)?
logP [1]: 3.15; pKi (Translocator protein): 9.41

Which results are given for CCN(CC)C(=O)C1Cc2ccccc2-c2c1c1ccccc1n2CCF (racemic)?
logP [1]: 3.69; pKi (Translocator protein): 8.95

With CCN(CCF)C(=O)c1sc2ccccc2c2nc3ccccc3c1-2 as the molecule, how does the pKi (Translocator protein) read?
Its pKi is 6.53.
